# AF4-AF9 inh – MLL-AF4/AF9 protein interaction inhibition; P42568; AlphaScreen, biotin-AF4 peptide binding to FLAG-AF9; inhibition, % at 10 µM; 0.47% of 350,000 active;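 active = every replicate reaching a set inhibition limit, whatever the replicate mean, cut at about 25% in these data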;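 note: 0% = plate neutral control median and 100% = total signal loss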
# Target sequence (P42568 whole entry, looked up): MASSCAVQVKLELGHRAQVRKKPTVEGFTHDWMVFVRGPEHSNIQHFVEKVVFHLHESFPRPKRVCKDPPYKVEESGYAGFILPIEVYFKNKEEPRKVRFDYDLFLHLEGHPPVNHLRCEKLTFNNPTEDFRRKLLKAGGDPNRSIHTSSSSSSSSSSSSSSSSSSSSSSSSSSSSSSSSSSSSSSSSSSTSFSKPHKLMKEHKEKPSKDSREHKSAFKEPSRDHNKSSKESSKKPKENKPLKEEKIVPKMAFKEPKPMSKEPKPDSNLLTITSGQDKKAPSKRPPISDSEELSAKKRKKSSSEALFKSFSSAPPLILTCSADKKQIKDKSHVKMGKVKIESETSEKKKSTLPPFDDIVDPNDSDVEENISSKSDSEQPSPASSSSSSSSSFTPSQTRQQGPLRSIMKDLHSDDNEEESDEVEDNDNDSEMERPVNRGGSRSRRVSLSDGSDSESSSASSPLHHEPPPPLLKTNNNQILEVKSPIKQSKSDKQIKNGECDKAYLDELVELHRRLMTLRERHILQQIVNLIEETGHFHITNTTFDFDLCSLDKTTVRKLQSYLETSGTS
# ERAP1 HTS inh – inhibitors of human ERAP1 aminopeptidase; Q9NZ08; recombinant ERAP1, Leu-AMC fluorescence, 60 min; inhibition, % at 10.7 µM; 0.15% of 340,000 active;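 active = mean replicate inhibition of at least 30%, or all replicates individually reaching that 30% level; inactive = mean below 30% and not every replicate reaching it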;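 note: 0% = neutral control wells and 100% = L-leucinethiol positive control wells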
# RAD52 inh – RAD52 (human) annealing inhibition | recombinant RAD52 DNA annealing, FRET fluorescence | P43351 | inhibition, % at 18.7 µM | 0.46% of 360,000 active;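 active = every replicate showing at least 50% inhibition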
# GSIS activator – primary screen for activators of insulin secretion dependent on glucose, INS-1E cells, GLuc reporter luminescence | activation, % at 16.6 µM | INS-1E GLuc reporter insulin secretion, 2-3 h | 0.61% of 370,000 active;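 active = lowest replicate activation of at least 40%, so every replicate reaches that level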;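 note: 0% = median of neutral control wells and 100% = median of IBMX positive control wells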
# S100A4 MyoIIA – blocks human S100A4 binding to myosin IIA peptide; P26447; S100A4/TAMRA-MyoIIA peptide fluorescence polarization; inhibition, % at 10.7 µM; 0.14% of 360,000 active;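 active = mean inhibition of at least 70% across replicates, with every replicate also reaching that level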
# Target sequence (P26447 whole entry, looked up): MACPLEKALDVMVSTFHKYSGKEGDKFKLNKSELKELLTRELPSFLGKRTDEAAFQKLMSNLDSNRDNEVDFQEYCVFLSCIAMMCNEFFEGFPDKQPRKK
#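 Assay system: human S100A4 monomer with TAMRA-labelled myosin IIA peptide / Buffer or medium: Calcium-containing HEPES buffer, pH 7.2 / Reagent: TAMRA-labelled myosin IIA heavy-chain peptide probe, 5 nM / Compound: one dose per compound / Timing: polarization read 5 min after assay mix addition, stable 5–60 min / Benchmarks: neutral control DMSO, positive control TFP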
# Numbers without * were called inactive; i = inactive; . = no result given. A selection: hits, their analogues and other compounds. The true share with any hit is near 1.5%.
SMILES,AF4-AF9 inh,ERAP1 HTS inh,RAD52 inh,GSIS activator,S100A4 MyoIIA
CCOc1ccccc1NC(=O)CSc1ccc(-c2ccco2)nn1,-4.1,0.0,-23.5,60.7*,-4.9
COc1cccc(NC(=O)N(C)C[C@@H]2OCc3ccccc3-c3c(n(C)c4ccccc34)C(=O)N([C@@H](C)CO)C[C@@H]2C)c1,2.7,-1.8,-3.1,-19.4,97.1*
CCCc1nc2n[nH]c(N)c2c2c1COC(C)(C)C2,.,.,.,49.0*,.
CCc1nc2n[nH]c(N)c2c2c1CCCC2,.,.,.,120.7*,.
CN(C)C(=O)C[C@@H]1C[C@H]2c3cc(NC(=O)CC4CC4)ccc3O[C@H]2[C@@H](CO)O1,-0.8,0.8,11.3,12.7,3.9
O=C(C[C@@H]1C[C@H]2c3cc(NS(=O)(=O)c4ccccc4)ccc3O[C@H]2[C@@H](CO)O1)N1CCOCC1,-1.7,1.4,-4.8,17.2,111.1*
CC(=O)c1c(O)c2cccc3c2n(c1=O)CCC3,-6.0,4.0,-2.1,40.2*,0.3
O=C(NCc1ccccn1)Nc1ccc(Cl)cc1Cl,-1.2,1.3,-0.8,20.5,-5.1
CC1CCC(C(C)C)C(OCC(O)C[N+]2(C)CCCCC2)C1 (stereo not given),-3.3,102.8*,7.3,.,-0.2
Cc1cc(NCCCn2ccnc2)n2nc(-c3ccc(Cl)cc3)cc2n1,11.5,1.6,-44.5,13.8,5.9
CNC(=O)C(=O)NCC1OCCCN1S(=O)(=O)c1ccc(F)cc1C (stereo not given),-3.5,-2.7,-2.6,44.3*,-2.1
O=c1c2ccccc2nc(-c2ccco2)n1/N=C/c1ccco1,.,.,.,54.5*,.
Cc1cccc(N2CCN(C(=S)Nc3ccc4nc(N5CCN(C)CC5)cc(C)c4c3)CC2)c1C,5.2,-4.4,48.9,22.4,3.9
COc1ccc(-c2ccc3oc(-c4ccc(OC)cc4)c(C#CCCO)c3c2)cc1,.,1.4,-7.4,66.6*,3.4
COCCNC(=O)C[C@@H]1CC[C@H]2[C@@H](COC[C@H](O)CN2Cc2cccc(-c3ccncc3)c2)O1,-9.8,-4.4,6.5,-0.6,89.6*
O=C(Nc1ccc(Cl)c(Cl)c1)Nc1nc(-c2ccccc2)cs1,.,.,.,166.2*,.
COc1ccc2c(c1)OC1(C)CC2C(C(=O)c2ccccc2OC)C(=O)N1 (stereo not given),48.5*,-2.9,-4.3,.,-2.7
COc1ccc(CN(C)C[C@@H]2Oc3ccc(NC(=O)NC(C)C)cc3CC(=O)N([C@@H](C)CO)C[C@@H]2C)cc1,-3.3,0.7,0.3,2.2,1.2
COc1cc(/C=C/C(=O)OCC(=O)N2CCCCCC2)ccc1OCC#N,-0.7,-2.3,-16.9,16.1,-2.9
Cc1[nH]c2ccccc2c1/C=N/Nc1ccccn1,26.3*,4.3,19.0,1.8,2.2
COc1ccc(CCNC(=O)CCCc2ccccc2)cc1OC,-1.4,-1.2,-13.6,55.3*,-2.1
COc1ccc(/C=C2\C(=O)OCc3cc(OC)c(OC)cc32)cc1OC,.,.,.,103.4*,.
N#Cc1ccc(-c2ccc(C3[C@H]4CNC[C@@H]3N4S(=O)(=O)c3ccc(-c4ccccc4)cc3)cc2)cc1 (stereo not given in full),0.3,-2.3,82.3*,12.3,-18.9
Cc1cccc(Cn2c(N(C)Cc3ccccc3)nc3c2c(=O)[nH]c(=O)n3C)c1,-4.1,2.4,3.6,.,-2.6
COc1cc2c(cc1OC)C1=C(C#N)CN(CC(=O)O)CN1CC2,2.8,1.5,5.8,-9.1,12.6
SMILES,AF4-AF9 inh,ERAP1 HTS inh,RAD52 inh,GSIS activator,S100A4 MyoIIA
CCCn1nc(C(=O)NC2CC2)c2ccccc2c1=O,-0.2,-0.6,-2.3,52.0*,-5.3
COC(=O)c1ccccc1NCCO,-0.5,-5.7,-8.5,120.0*,-2.1
Cc1ccc(S(=O)(=O)N(CC(=O)Nc2ccc(C)cc2C)C(=O)N2CCN(C)CC2)cc1,-1.1,0.7,-17.1,221.3*,-0.3
O=C(NCC[C@H]1CC[C@@H](NC(=O)c2cccnc2)[C@H](CO)O1)Nc1ccc(Cl)cc1,11.8,-2.1,9.0,-3.7,7.1
C[C@H]1CN([C@@H](C)CO)S(=O)(=O)c2ccc(C#Cc3ccccc3)cc2O[C@H]1CN(C)C(=O)CN(C)C,17.9,-0.1,70.1*,36.9,4.0
O=c1[nH]nc(-c2cccs2)c2ccccc12,-0.9,-0.3,-13.5,172.0*,-6.6
CC1(C)OC(=O)C2=C(C[C@@H](C3CCCC3)O[C@H]2c2ccc(Cl)cc2)O1,0.2,9.9,-5.4,22.5,1.3
Cn1c(=NC(=O)c2ccccc2[N+](=O)[O-])sc2cc(S(C)(=O)=O)ccc21,.,.,.,86.7*,.
C/C=C/Cn1c(N2CCCCCC2)nc2c1c(=O)[nH]c(=O)n2C,.,.,.,61.8*,.
O=C(Nc1ccccc1F)N[C@H]1CC[C@H](CCNC(=O)C2CCCCC2)O[C@H]1CO,-1.4,-2.5,-0.9,9.9,87.4*
COC(=O)C1=C(C)N(Cc2ccc(C(F)(F)F)cc2)C(=NCC2CC2)NC1c1ccccc1 (stereo not given),6.9,1.0,8.4,60.4*,-3.9
COc1ccc(NC(=O)Nc2ccc3c(c2)C(=O)N([C@H](C)CO)C[C@@H](C)[C@H](CN(C)S(=O)(=O)c2cn(C)cn2)O3)cc1,-1.8,2.1,8.8,-2.0,5.7
C[C@H](CO)N1C[C@H](C)[C@@H](CN(C)C(=O)Nc2ccc3c(c2)OCO3)Oc2c(NC(=O)Cc3cn(C)c4ccccc34)cccc2C1=O,.,.,.,-12.7,.
COc1ccc(NC(=O)Nc2ccc3c(c2)C(=O)N([C@H](C)CO)C[C@@H](C)[C@H](CN(C)Cc2ccccc2)OCCCC[C@@H](C)O3)cc1,15.2,-2.7,68.7*,-21.9,-74.1
C[C@@H]1CN([C@@H](C)CO)C(=O)c2cc(N(C)C)ccc2O[C@@H](C)CCCCO[C@H]1CN(C)Cc1ccc(C(F)(F)F)cc1,37.5*,6.0,4.4,-23.9,-19.7
C[C@H](CO)N1C[C@H](C)[C@@H](CN(C)C(=O)C2CC2)Oc2cc(C#CCN(C)C)ccc2S1(=O)=O,.,.,.,16.9,.
C[C@@H]1CCCCO[C@H](CN(C)Cc2ccc3c(c2)OCO3)[C@H](C)CN([C@@H](C)CO)C(=O)c2cc(NC(=O)Nc3ccc(F)cc3)ccc2O1,10.2,4.2,11.3,-13.0,11.2
CC(=O)NC[C@H]1[C@@H](c2ccc(-c3ccccc3F)cc2)[C@@H](CO)N1C(C)=O,0.5,2.7,-13.1,-3.5,-6.4
O=C(OC1CCOC1=O)c1cc(-c2cccs2)nc2ccccc12 (stereo not given),1.7,-1.6,-13.3,58.9*,0.1
CCOc1ccc(CCNC(=O)COC(=O)Cc2ccc(OC)c(OC)c2)cc1OCC,-0.6,-6.4,-6.7,16.6,-12.4
CC(=O)NCCc1nc2ccccc2n1CCOc1cccc(C)c1,5.5,.,-13.2,58.9*,-4.7
CCOC(=O)[C@H](Cc1c[nH]c2ccccc12)NC(=O)CN=[N+]=[N-],1.4,0.5,0.5,.,7.6
C[C@H](CO)N1C[C@H](C)[C@H](CN(C)Cc2ccccc2)Oc2c(NC(=O)CCCCCC(=O)Nc3ccccc3N)cccc2C1=O,-2.7,1.6,-11.3,-2.9,107.9*
Cc1ccc(Sc2ccc(CN3CCCC3)cc2[N+](=O)[O-])cc1,31.0*,-1.2,13.3,2.9,-5.4
Cc1[nH]c2ccccc2c1/C=N/Nc1nncn1N,-3.1,-1.4,2.4,-10.4,-0.9
SMILES,AF4-AF9 inh,ERAP1 HTS inh,RAD52 inh,GSIS activator,S100A4 MyoIIA
O=C(O)CCCCC1SCC2NC(=O)NC21 (stereo not given),70.3*,-1.9,-2.2,15.0,2.8
CCCCCCCCOC(=O)c1c(CSC(=N)N)n(C)c2cc(Br)c(OC(C)=O)cc12,5.7,.,82.6*,269.1*,-2.4
C[C@H](CO)N1C[C@H](C)[C@@H](CN(C)Cc2ccc(Cl)c(Cl)c2)Oc2ccc(NS(=O)(=O)c3ccc(F)cc3)cc2CC1=O,.,.,.,-2.0,.
COc1ccc(C#Cc2c(-c3ccc(OC)cc3)oc3ccc(-c4ccc(OC)cc4)cc23)cc1,2.3,4.0,-22.6,13.9,-1.3
C[C@@H]1CCCCO[C@H](CN(C)Cc2ccc(C(F)(F)F)cc2)[C@@H](C)CN([C@H](C)CO)C(=O)c2cc(N(C)C)ccc2O1,10.8,-0.5,13.2,0.8,-6.8
COc1cccc(-c2ccc([C@@H]3[C@H]4CN(C(=O)C5CC5)CC(=O)N4[C@H]3CO)cc2)c1,-1.6,0.1,-8.7,2.3,-1.0

# Compound activity from PubChem BioAssay.
